Compounds with a hit are over-represented: about 3.8% of the library has one in this group of screens.
KCNQ1 inh: inhibitors of human KCNQ1 potassium channel; P51787; CHO-K1 KCNQ1, FluxOR thallium flux fluorescence; active compounds read high; B-score at 10 µM; 310,000 compounds, 1.3% hits; AID 2642;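 active means compounds whose thallium flux B-score, printed positive for inhibition, exceeds three library SD while starting fluorescence stays within three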;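 further: channel opened by potassium depolarization with thallium stimulus after 20 min compound exposure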
KCNQ1 pot: potentiates or activates the human KCNQ1 potassium channel | P51787 | CHO-K1 KCNQ1, thallium flux FluxOR fluorescence; active compounds read high | B-score at 10 µM | 310,000 compounds, 0.35% hits | AID 2648;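 active means fluorescence ratio B-score, a plate-corrected score, at least three library SD, with initial intensity B-score within 5 SD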
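System: Stable KCNQ1 CHO-K1 line | Incubation: 90 min dye loading and 20 min compound exposure, both at room temperature | Measure: Ratio B score | Medium: Assay buffer for compound exposure, DMSO matched across wells | Compound dosing: Single-concentration screen | Probe or stimulus: K+/Tl+ depolarizing stimulus | Measured by: Kinetic FluxOR fluorescence, 10 s baseline plus 110 s post-stimulus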
KCNK3 inh: human KCNK3 channel inhibition, primary screen | B-score at 10 µM | CHO-KCNK3 thallium flux, FluxOR fluorescence; active compounds read low | O14649 | 340,000 compounds, 0.84% hits;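 active means B-score under library mean minus 4 SD, starting fluorescence ratio at most library mean plus 5 SD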;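 further: more negative B-score means stronger inhibition of thallium flux through KCNK3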
Kir21 inh: inhibitors of mouse Kir2.1 inward-rectifier potassium channel | P35561 | HEK293-Kir2.1, FluxOR thallium flux fluorescence; active compounds read low | B-score at 10 µM | 310,000 compounds, 0.85% hits | AID 1672;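 active means fluorescence ratio B-score at or below minus 3 SD of library scores, with starting-brightness B-score within 2 SD, cut at about -4.2 in these data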;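 further: channel flux triggered by added potassium and thallium sulfate stimulus; B-score of peak minus minimum fluorescence over baseline after thallium stimulus; more negative B-score means stronger Kir2.1 block with less thallium influx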
Target sequence (P35561 whole entry, looked up): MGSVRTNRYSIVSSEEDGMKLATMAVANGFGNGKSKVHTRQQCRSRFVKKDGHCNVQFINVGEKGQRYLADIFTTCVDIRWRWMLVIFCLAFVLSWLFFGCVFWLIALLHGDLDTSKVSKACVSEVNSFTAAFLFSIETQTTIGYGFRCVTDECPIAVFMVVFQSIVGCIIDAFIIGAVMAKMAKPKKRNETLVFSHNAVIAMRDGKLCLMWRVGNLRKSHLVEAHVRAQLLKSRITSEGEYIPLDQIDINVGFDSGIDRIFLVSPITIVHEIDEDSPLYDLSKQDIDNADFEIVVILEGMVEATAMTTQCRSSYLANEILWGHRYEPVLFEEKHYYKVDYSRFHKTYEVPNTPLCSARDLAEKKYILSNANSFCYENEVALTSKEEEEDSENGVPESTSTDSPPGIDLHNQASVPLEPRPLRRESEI
KCNK9 block: inhibitors of human KCNK9 two-pore domain potassium channel; B-score at 10 µM; AID 488922; 310,000 compounds, 1.2% hits; HEK293 KCNK9, FluxOR thallium flux fluorescence; active compounds read low;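 active means ratio B-score over 3 SD below the library mean, with starting fluorescence within 5 SD of its mean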;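 further: negative B-score means less thallium flux so channel inhibition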
hERG rescue: shields human hERG channel from block by proarrhythmic agents. CHO-hERG, FluxOR thallium flux, dofetilide IC70 present. activation (rescue from dofetilide block), less the hit threshold, % at 10 µM. 310,000 compounds, 0.51% hits. AID 1511;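 active means activation above the mean of controls blocked by dofetilide plus 5 SD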;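 further: thallium influx through hERG after potassium depolarization seen as dye fluorescence rise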
An asterisk follows results filed as active; i = inactive; x = no result given.

SMILES | KCNQ1 inh | KCNQ1 pot | KCNK3 inh | Kir21 inh | KCNK9 block | hERG rescue
CC1CCCCC1NCC(=O)NCc1ccc(F)cc1 (centres undefined) | i | i | i | 0.55 | i | 4.7*
COc1cc(OC)cc(C(=O)NNC(=O)C(=O)Nc2cc(OC)c(Cl)cc2OC)c1 | i | 32* | i | -1.2 | i | 51*
Fc1cccc2sc(Nc3nnc(-c4ccco4)o3)nc12 | i | 21* | i | 0.26 | i | 13*
O=C1C(Cc2ccccc2)Nc2ncnc(N3CCN(c4ccccc4)CC3)c2N1Cc1ccc(Br)cc1 (centres undefined) | x | x | i | x | x | x
CC(=O)c1cccc(NC(=O)c2ccc(NC(=O)CC3SC(N4CCCCC4)=NC3=O)cc2)c1 (centres undefined) | i | i | i | 0.52 | i | -10
CCN1C(=NCc2cccc(Cl)c2)N[C@@H](c2cccc(F)c2)C(C(=O)OC)=C1C | i | i | i | -4.5* | i | -15
CCOC(=O)C1=C(C)NC(C)=C(C(=O)OCC)C1c1ccccc1/C=C/C(=O)OC(C)(C)C | 8* | i | x | 0.27 | i | -10
CCOc1ccc(/C=C/C2=Cc3c(sc(NC(=O)CSc4n[nH]c(N)n4)c3C#N)C(C)(C)C2)cc1 | i | i | -8.8* | 0.12 | i | -16
O=C(N/N=C\c1c(O)ccc2ccccc12)c1ccc(S(=O)(=O)N2CCCCC2)cc1 | 6* | i | i | -2.4 | i | -15
Nc1sc(-c2ccccc2)n[n+]1Cc1cccc2cccnc12 | i | i | i | -7* | i | -20
Cc1ccc(CNC(=O)C2CCC(=O)N(Cc3ccccc3F)C2)s1 (centres undefined) | i | i | i | 1.7 | i | -3
COc1cccc(NC(=O)C2C3C=CC(C3)C2C(=O)O)c1 (centres undefined) | i | i | i | 0.95 | i | 7.4*
COc1cc(C(=O)NCC(c2ccccc2)N(C)C)ccc1OCC(=O)N1CCOCC1 (centres undefined) | i | i | i | 0.54 | i | -1
O=C(CSc1ccc(Cl)cc1)NC1CCCc2ccccc21 (centres undefined) | i | i | i | 0.57 | i | -5
CN(C)CCSc1nc(-c2ccccc2)nc2c1CCC2 | i | i | i | -1.4 | i | -5
c1ccc2c(c1)[nH]c1c(N3CCSCC3)ncnc12 | x | x | -9.7* | x | x | x
O=C(CCC1CCCCC1)NCCN1C2=NC[C@@H](Cc3ccccc3)N2C[C@H]1Cc1ccc(O)cc1 | i | i | i | -4.5* | i | -14
CCOc1ccc(C(c2nnnn2C(C)(C)C)N2CCN(C(=O)c3ccco3)CC2)cc1 (centres undefined) | i | i | i | -0.14 | i | -8
Cc1ccc(CN2C(=O)c3ccccc3NC2c2cc(Br)ccc2O)cc1 (centres undefined) | 13* | i | i | 0.03 | i | -13
O=C(OCC(=O)N1CCCC1)c1ccc(S(=O)(=O)Nc2ccccc2)cc1 | i | i | i | 0.66 | i | -5
S=C(Nc1cccc(Br)c1)c1ccccc1 | i | i | i | 1.2 | i | -16
CC(C)c1ccc(/C=C/C(=O)NC(=S)Nc2ccc(CN3CCOCC3)cc2)cc1 | 9* | i | i | 0.04 | i | -17
COC(=O)C1=C(C)N(Cc2cccnc2)C(=O)/C1=C\c1sccc1C | i | i | i | -0.1 | i | -13
N#C/C(=C\c1c(Oc2ccc(Cl)cc2)nc2ccccn2c1=O)C(=O)NC1CCS(=O)(=O)C1 (centres undefined) | i | i | i | -4.4* | i | -19
O=C(Nc1cccc(S(=O)(=O)NCc2ccco2)c1)c1cc(-c2ccc(F)cc2)nc2ccccc12 | 7* | i | i | -1.4 | i | -10
SMILES | KCNQ1 inh | KCNQ1 pot | KCNK3 inh | Kir21 inh | KCNK9 block | hERG rescue
Cc1ccc(N2NC(=O)/C(=C\c3cc4c(cc3[N+](=O)[O-])OCO4)C2=O)cc1C | i | i | i | -6.5* | i | -7
CCN(c1ccccc1)S(=O)(=O)c1cccc(C(=O)NCc2ccccn2)c1 | i | i | i | 1 | i | -17
CCCCN(C(=O)c1ccc2c(c1)OCO2)c1ccccc1 | i | i | i | -5.4* | i | -11
Oc1ccccc1Nc1nc(NCc2ccco2)c2ccccc2n1 | i | i | i | -0.14 | i | -25
C=CCN(CC=C)C(=S)NC(=O)c1ccc(OC)cc1 | i | 13* | i | 0.12 | i | 28*
CCC1(OC(=O)CN(C)C)C(=O)OCc2c1cc1n(c2=O)Cc2cc3c(N)cccc3nc2-1 (centres undefined) | x | x | i | x | x | x
CCN(C(=O)COC(=O)CCCOc1ccc(Cl)cc1C)c1c(N)n(Cc2ccccc2)c(=O)[nH]c1=O | x | x | i | x | x | x
Cn1c(=O)[nH]c(=O)c2c1nc(SCC(O)CCl)n2Cc1ccccc1 (centres undefined) | i | i | i | 1 | i | -7
Nn1c(SCC(=O)N2CCCc3ccccc32)nncc1=O | i | i | i | 0.85 | i | 1
COc1ccc(N=C2S/C(=C\c3ccc(OC(C)C(=O)O)c(OC)c3)C(=O)N2CCc2c[nH]c3ccccc23)cc1 (centres undefined) | 11* | i | i | -0.78 | i | -14
CSC1=NSC2=NC(=O)/C(=C\c3ccc(OC(=O)c4ccco4)cc3)C(=N)N12 | i | i | i | -0.62 | i | -12
CNCc1ccccc1Sc1cccc2ccccc12 | i | 8* | i | -15* | i | -14
O=[N+]([O-])c1ccc(-c2ccc(/C=N/n3cnnc3)o2)c(Br)c1 | i | i | i | 1.3 | i | 7.5*
S=c1nc(-c2ccccc2)n(CCCN2CCOCC2)c2c1CCCC2 | i | i | i | 1.4 | i | 6.8*
COC(=O)C1=C(C(=O)OC)[C@@H]2N(Cc3ccccc3)c3ccccc3[C@@]23C[C@@H](C(=O)OC)N(C(=O)c2cccs2)C3=N1 | i | i | i | 0.48 | -7.9* | -2
O=S(=O)(NCC(c1ccco1)N1CCN(c2ccccc2F)CC1)c1ccccc1 (centres undefined) | i | i | i | 0.24 | -6.9* | -11
O=c1c2ccccc2ncn1-c1ccc(Br)cc1[N+](=O)[O-] | i | i | i | -0.03 | i | -6
C=CCNC(=O)c1ccc(OC)cc1 | i | i | i | 1.3 | i | -7
Cc1ccc(N(C(=O)Nc2ccccc2)C2=NCCC2)cc1 | i | i | i | 0.79 | i | -5
Cc1cccc(CSc2nnc([C@@H]3CCCN3C(=O)OC(C)(C)C)o2)c1 | i | i | i | -6* | i | -14
CCN1CCN(CCCNC(=O)c2ccc(NC(=O)C3=C(C)OCCS3)cc2)CC1 | i | i | i | 2.1 | i | -9
